Diaphorase act: activates diaphorase or chemically reduces, flagging diaphorase assay artifacts. Diaphorase/resazurin coupled assay, resorufin fluorescence, 16 min; active compounds read high; 1 = vehicle wells, 0 = NADH-free wells. activation factor at 20 µM. 190,000 compounds, 0.005% hits. AID 1229;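 active means diaphorase activity raised at least twofold by the compound at 20 µM; inactive means activation factor below 2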
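Material: Clostridium kluyveri diaphorase, purified enzyme; Quantity: enzyme 0.07 U/mL final; Medium: HEPES pH 7.4 buffer with MgCl2 and Tween 20; Dosing: single compound dose of 20 µM, 1% DMSO final; Schedule: 16 min reaction at room temperature; Measured by: red resorufin fluorescence at 544/590 nm excitation/emission.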
PMI activator: activators of human phosphomannose isomerase. activation factor at 20 µM. purified human PMI, coupled resazurin fluorescence, 20 min; active compounds read high; 1 = vehicle control, 0 substrate-free wells. P34949. 190,000 compounds, 0.005% hits;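 active means activation factor of 2 or more at 20 µM, relative to plate controls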
Target sequence (P34949 whole entry, looked up): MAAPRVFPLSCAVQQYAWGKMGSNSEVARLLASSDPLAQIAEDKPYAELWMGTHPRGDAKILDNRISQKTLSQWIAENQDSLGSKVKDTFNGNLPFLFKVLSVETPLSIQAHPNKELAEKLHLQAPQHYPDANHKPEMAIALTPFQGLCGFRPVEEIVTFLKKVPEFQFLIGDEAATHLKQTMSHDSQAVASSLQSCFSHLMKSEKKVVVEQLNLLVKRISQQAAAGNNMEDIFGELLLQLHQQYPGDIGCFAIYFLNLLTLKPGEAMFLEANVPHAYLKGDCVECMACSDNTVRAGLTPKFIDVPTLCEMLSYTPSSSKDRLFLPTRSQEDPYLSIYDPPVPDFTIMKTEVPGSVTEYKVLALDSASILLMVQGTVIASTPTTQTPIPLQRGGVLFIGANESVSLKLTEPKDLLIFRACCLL
WT yeast gro inh: growth inhibition of WT yeast, mitochondrial fusion screen; inhibition, % at 10 µM; AID 1362; 190,000 compounds, 2.1% hits; mitochondrial fusion phenotypic screen, WT strain; in the data active means inhibition above about 58%; tested in S. cerevisiae
PMI act satM6P: increases human PMI activity with near-saturating mannose 6-phosphate; P34949; coupled PMI enzyme assay, resazurin fluorescence, 20 min; active compounds read high; 1 = untreated enzyme, 0 = substrate-free blank; activation factor at 20 µM; 190,000 compounds, 0.34% hits; AID 1216;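 active means activation factor of 2 or more at 20 µM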
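Test system: human PMI in coupled enzyme assay; Input: PMI at 15 ng/mL final; Medium: HEPES buffer, pH 7.4; Schedule: 20 min incubation at room temperature; Technique: resorufin fluorescence at Ex 544/Em 590 nm; Compound: 20 µM single dose; Probe or stimulus: Near-saturating mannose-6-phosphate, 1.0 mM.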
L major viab: inhibitors of Leishmania major promastigote growth; Leishmania major promastigotes, resazurin fluorescence viability; inhibition, % at 10 µM; 200,000 compounds, 9% hits; in the data active means inhibition above about 50%;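 further: promastigotes grown with compound for 44 hours at 28 °C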
Hits are given with their value. Compounds with a hit are over-represented: about 10% of the library has one in this group of screens.

How did CC(=O)Nc1ccc(S(=O)(=O)c2c(N)n(CCN3CCOCC3)c3nc4ccccc4nc23)cc1 do in these assays?
Diaphorase act: inactive; PMI activator: inactive; WT yeast gro inh: inactive; PMI act satM6P: inactive; L major viab: inactive

Results for COCCn1nnnc1C(c1cccs1)N1CCN2CCCC2C1 (stereo not drawn) ?
Diaphorase act: inactive; PMI activator: inactive; WT yeast gro inh: inactive; PMI act satM6P: inactive; L major viab: inactive

Results for O=C(O)c1cc2c(s1)-c1ccccc1OC2 ?
Diaphorase act: inactive; PMI activator: inactive; WT yeast gro inh: inactive; PMI act satM6P: inactive; L major viab: inactive

What do the screens show for `CCNC(=S)Nc1cc(Cl)ccc1Oc1ccccc1`?
Diaphorase act: inactive; PMI activator: inactive; WT yeast gro inh: inactive; PMI act satM6P: inactive; L major viab: 67

What do the screens show for `COCCNC(=S)NN=C1CCCCCC1`?
Diaphorase act: inactive; PMI activator: inactive; WT yeast gro inh: inactive; PMI act satM6P: inactive; L major viab: inactive

How did CCn1c(NCc2ccco2)nc2ccccc21 do in these assays?
Diaphorase act: inactive; PMI activator: inactive; WT yeast gro inh: inactive; PMI act satM6P: inactive; L major viab: inactive

What do the screens show for `CCCCOc1ccc(C(=S)N2CCC(C(N)=O)CC2)cc1`?
Diaphorase act: inactive; PMI activator: inactive; WT yeast gro inh: inactive; PMI act satM6P: inactive; L major viab: inactive

How did Cc1ccccc1NC(=S)N(CCCN1CCOCC1)Cc1ccccn1 do in these assays?
Diaphorase act: inactive; PMI activator: inactive; WT yeast gro inh: inactive; PMI act satM6P: inactive; L major viab: 65

What do the screens show for `COc1cccc(N2CCN(Cc3ccsc3)CC2)c1`?
Diaphorase act: inactive; PMI activator: inactive; WT yeast gro inh: inactive; PMI act satM6P: inactive; L major viab: inactive

What do the screens show for `O=C(Cc1csc(-c2ccccc2)n1)Nc1ccc(C(F)(F)F)cc1`?
Diaphorase act: inactive; PMI activator: inactive; WT yeast gro inh: inactive; PMI act satM6P: inactive; L major viab: 87

Results for O=C(CNC(=O)c1ccc(S(=O)(=O)N2CCCC2)cc1)N/N=C/c1ccc(F)cc1 ?
Diaphorase act: inactive; PMI activator: inactive; WT yeast gro inh: inactive; PMI act satM6P: inactive; L major viab: 54.5

How did O=[N+]([O-])c1ccccc1/C=N/n1c(C2CCCCC2)n[nH]c1=S do in these assays?
Diaphorase act: inactive; PMI activator: inactive; WT yeast gro inh: 58; PMI act satM6P: inactive; L major viab: inactive

How did Cc1csc(N/N=C/c2ccccn2)n1 do in these assays?
Diaphorase act: inactive; PMI activator: inactive; WT yeast gro inh: inactive; PMI act satM6P: inactive; L major viab: 94.6

How did COc1ccccc1N(C)S(=O)(=O)c1ccc(C(=O)OCC(=O)c2c[nH]c3ccccc23)cc1 do in these assays?
Diaphorase act: inactive; PMI activator: inactive; WT yeast gro inh: inactive; PMI act satM6P: inactive; L major viab: 100

What do the screens show for `Cc1cc2c(N=O)c(NO)ccc2[nH]1`?
Diaphorase act: inactive; PMI activator: inactive; WT yeast gro inh: inactive; PMI act satM6P: inactive; L major viab: 83

What do the screens show for `O=C1NN=C(c2ccc(Cl)cc2)CC1c1cccc(Br)c1` (stereo not drawn)?
Diaphorase act: inactive; PMI activator: inactive; WT yeast gro inh: 77; PMI act satM6P: inactive; L major viab: inactive

What do the screens show for `O=C(CNC(=S)NC(=O)c1cccs1)c1ccccc1`?
Diaphorase act: inactive; PMI activator: inactive; WT yeast gro inh: inactive; PMI act satM6P: inactive; L major viab: inactive

What do the screens show for `S=C(NCc1ccc2[nH]c3c(c2c1)CCCC3)Nc1ccccc1`?
Diaphorase act: inactive; PMI activator: inactive; WT yeast gro inh: 76; PMI act satM6P: inactive; L major viab: inactive

Results for Cc1oc2c(c1C(=O)N1CCC(C)CC1)C(=O)c1ccccc1C2=O ?
Diaphorase act: inactive; PMI activator: inactive; WT yeast gro inh: inactive; PMI act satM6P: inactive; L major viab: 100

What do the screens show for `Fc1ccc(-c2ccc(/C=N\n3cnnc3)o2)cc1Cl`?
Diaphorase act: inactive; PMI activator: inactive; WT yeast gro inh: inactive; PMI act satM6P: inactive; L major viab: 95.0

What do the screens show for `COC(=O)c1nc(Cl)c(Cl)c(N)c1Cl`?
Diaphorase act: inactive; PMI activator: inactive; WT yeast gro inh: inactive; PMI act satM6P: inactive; L major viab: inactive

What do the screens show for `CSc1sc2ccccc2[n+]1CCCS(=O)(=O)[O-]`?
Diaphorase act: inactive; PMI activator: inactive; WT yeast gro inh: inactive; PMI act satM6P: 2; L major viab: inactive

Results for C/C=C/c1ccc(OCCN2CCc3ccccc3C2)c(OC)c1 ?
Diaphorase act: inactive; PMI activator: inactive; WT yeast gro inh: inactive; PMI act satM6P: inactive; L major viab: inactive

How did COc1ccc(-n2c(N)c(C(=O)NCc3ccco3)c3nc4ccccc4nc32)cc1 do in these assays?
Diaphorase act: inactive; PMI activator: inactive; WT yeast gro inh: inactive; PMI act satM6P: inactive; L major viab: inactive

What do the screens show for `O=C(Cc1ccccc1)Nc1ccccc1N1CCN(c2ccccc2)CC1`?
Diaphorase act: inactive; PMI activator: inactive; WT yeast gro inh: inactive; PMI act satM6P: inactive; L major viab: inactive

What do the screens show for `O=C(c1ccc(Cl)c([N+](=O)[O-])c1)N(c1ccccn1)c1ccccn1`?
Diaphorase act: inactive; PMI activator: inactive; WT yeast gro inh: inactive; PMI act satM6P: inactive; L major viab: 70.3

Results for CC1CC(C)(C)NC(=S)N1CCCC(=O)N1CCN(c2ccccc2F)CC1 (stereo not drawn) ?
Diaphorase act: inactive; PMI activator: inactive; WT yeast gro inh: inactive; PMI act satM6P: inactive; L major viab: 60.5

What do the screens show for `COc1nc(NCCc2ccc(OC)c(OC)c2)nc(OC)n1`?
Diaphorase act: inactive; PMI activator: inactive; WT yeast gro inh: inactive; PMI act satM6P: inactive; L major viab: inactive

How did COCCNC(=S)N(Cc1cccs1)Cc1cc2cccc(C)c2[nH]c1=O do in these assays?
Diaphorase act: inactive; PMI activator: inactive; WT yeast gro inh: inactive; PMI act satM6P: inactive; L major viab: inactive

Results for Cc1nc(SCC(=O)O)c(C#N)c(C)c1CC(=O)c1ccccc1 ?
Diaphorase act: inactive; PMI activator: inactive; WT yeast gro inh: inactive; PMI act satM6P: inactive; L major viab: inactive

What do the screens show for `CCOC(=O)c1nnn(-c2nc(N(C)C)nc(N(C)C)n2)c1C`?
Diaphorase act: inactive; PMI activator: inactive; WT yeast gro inh: inactive; PMI act satM6P: inactive; L major viab: inactive

How did COc1cccc(CC2(CO)CCCN(Cc3cnn(-c4ccccc4)c3)C2)c1 (stereo not drawn) do in these assays?
Diaphorase act: inactive; PMI activator: inactive; WT yeast gro inh: inactive; PMI act satM6P: inactive; L major viab: 90

How did CCN(CC)S(=O)(=O)c1cccc(C(=O)N/N=C/c2cc(OC)c(O)c(OC)c2)c1 do in these assays?
Diaphorase act: inactive; PMI activator: inactive; WT yeast gro inh: inactive; PMI act satM6P: inactive; L major viab: inactive

Assay outcomes from PubChem.
